# Assay results collected from several papers.
# Each line is one published result; the experiments were not run side by side.
# Target: Prostaglandin G/H synthase 1 (PTGS1, Ovis aries, UniProt P05979)
# Read-out: enzyme activity
# Action: inhibitor
# One construct used (P05979 25-600): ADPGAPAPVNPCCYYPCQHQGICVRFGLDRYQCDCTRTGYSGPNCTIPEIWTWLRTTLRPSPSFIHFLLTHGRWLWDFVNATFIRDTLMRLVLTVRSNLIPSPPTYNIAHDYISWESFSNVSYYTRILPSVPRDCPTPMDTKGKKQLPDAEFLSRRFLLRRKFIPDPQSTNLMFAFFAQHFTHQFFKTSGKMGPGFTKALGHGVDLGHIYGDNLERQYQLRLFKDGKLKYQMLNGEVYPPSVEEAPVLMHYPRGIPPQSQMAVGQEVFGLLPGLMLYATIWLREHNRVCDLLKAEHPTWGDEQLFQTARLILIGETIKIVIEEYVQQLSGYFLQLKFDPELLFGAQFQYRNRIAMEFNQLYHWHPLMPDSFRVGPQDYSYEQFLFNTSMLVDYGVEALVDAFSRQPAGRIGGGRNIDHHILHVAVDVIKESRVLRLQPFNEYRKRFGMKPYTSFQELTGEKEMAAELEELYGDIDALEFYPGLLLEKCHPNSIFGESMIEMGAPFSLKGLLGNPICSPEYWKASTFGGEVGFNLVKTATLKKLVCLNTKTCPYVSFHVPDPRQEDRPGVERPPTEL
SMILES,technique,IC50 [µM]
Cc1ccc(-c2nc3ccccc3s2)c(-c2ccc(S(N)(=O)=O)cc2)c1,absorbance,> 100
CSc1ccc(/C=C2\C=C(CC(=O)NS(=O)(=O)c3ccc(Cl)s3)c3cc(F)ccc32)cc1,,2
O=[N+]([O-])c1cccc(-c2ccccc2F)c1F,absorbance,10.2
Cc1ccc(-c2nn(-c3ccc(S(C)(=O)=O)cc3)cc2/C=N\N=c2/[nH]c(-c3ccc([N+](=O)[O-])cc3)cs2)cc1,,49.6
COc1ccccc1-c1ccc(F)c(C(F)(F)F)c1,absorbance,9.99
CC(C)Cc1ccc(-c2nn(-c3ccc(S(C)(=O)=O)cc3)cc2/C=N\N=C2/NC(=O)CS2)cc1,,19.7
C[C@@H]1O[C@@H](O[C@H]2[C@H](Oc3c(-c4ccc(O)cc4)oc4cc(O)cc(O)c4c3=O)O[C@H](CO[C@@H]3O[C@H](CO)[C@@H](O)[C@H](O)[C@H]3O)[C@@H](O)[C@@H]2O)[C@H](O)[C@H](O)[C@H]1O,absorbance,21.8
Cc1ccc(Nc2c(-c3ccc(S(C)(=O)=O)cc3)nc3ccccn23)cc1,fluorescence,23.1
CS(=O)(=O)c1ccc(-n2cc(/C=N/N=c3\[nH]c(-c4ccc(Br)cc4)cs3)c(-c3ccc(Br)cc3)n2)cc1,,9.42
COc1ccc(Nc2c(-c3ccc(S(C)(=O)=O)cc3)nc3ccccn23)cc1,fluorescence,16.5
COc1ccc(-c2nn(-c3ccc(S(C)(=O)=O)cc3)cc2/C=N/N=c2\[nH]c(-c3ccc(Br)cc3)cs2)cc1,,62.7
COc1ccc(F)c(-c2ccccc2OC)c1,absorbance,8.23
Cc1cccn2c(Nc3ccc(F)cc3)c(-c3ccc(S(C)(=O)=O)cc3)nc12,fluorescence,31.5
Cc1ccc(/C=C2\C=C(CC(=O)O)c3cc(F)ccc32)cc1,,3.2
Cc1ccc(Nc2c(-c3ccc(S(C)(=O)=O)cc3)nc3c(C)cccn23)cc1,fluorescence,35.6
CS(=O)(=O)c1ccc(-n2cc(C=N/N=c3\[nH]c(-c4ccc(Br)cc4)cs3)c(-c3ccc([N+](=O)[O-])cc3)n2)cc1,,68.2
NS(=O)(=O)c1ccc(-c2ncc(Cl)cc2-c2nc3ccccc3s2)cc1,absorbance,> 100
CC(C(=O)O)c1cccc(C(=O)c2ccccc2)c1 (stereo not drawn),,0.05
CS(=O)(=O)c1ccc(-c2nc3ccccn3c2Nc2ccc(F)cc2)cc1,fluorescence,23.8
COc1ccc(F)c(-c2ccccc2F)c1,absorbance,9.98
COc1ccc(Nc2c(-c3ccc(S(C)(=O)=O)cc3)nc3cc(C)ccn23)cc1,fluorescence,29.7
Cc1ccc(-c2nc3ccccc3s2)c(-c2ccc(S(C)(=O)=O)cc2)c1,absorbance,> 100
COc1ccc(Nc2c(-c3ccc(S(C)(=O)=O)cc3)nc3c(C)cccn23)cc1,fluorescence,30
CSc1ccc(/C=C2\C=C(CC(=O)NS(=O)(=O)c3ccc(C(F)(F)F)cc3)c3cc(F)ccc32)cc1,,3.9
